Reference: PubChem BioAssay
The source made the active and inactive calls.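 Rule for the calls, unless noted: active = viability loss from added drug above about 55%, and viability with drug at most 40%, in both replicates (limit read from the data, passing the limit was not always enough); inconclusive = both conditions met in only one replicate; inactive = neither replicate meets both conditions.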

Legend:
[1] = reducers of endogenous Her2 protein level, primary screen, SKBR3 breast tumor cells, AlphaScreen, ATP viability (AID 461;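 active = Her2 level under about 52% in both replicate screens, with viability over 70% of control, limit read from the data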;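 for Her2 level: lower value means less Her2 protein in the cells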;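 for viability: percent of carrier control wells set as 100% viability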); details: 18-24 h, measured here: SKBR3 viability, ATP luminescence, at 10 µM
[2] = biological target: Receptor tyrosine-protein kinase erbB-2 (Homo sapiens) (UniProt P04626); test: as above; details: 18-24 h, at 10 µM, stronger effect = lower value
[3] = SK-BR-3 cell growth inhibitors, pilot screen, 24 h, human (AID 572;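 active = viability at or below 10% of carrier control in both of two separate runs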;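 note: compound exposure lasted between 18 and 24 h rather than exactly 24 h; 100% = carrier-treated control wells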); details: SK-BR-3 viability, CellTiter-Glo luminescence, at 10 µM, stronger effect = lower value
[4] = HUVEC growth inhibition – cell-based, human, primary screen (AID 575;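 active = viability at or below 30% in both replicate assays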;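 note: 100% = median of untreated cell wells with 0.1% DMSO on each plate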); details: HUVEC proliferation, CellTiter-Glo luminescence, 72 h; at 10 µM; stronger effect = lower value
In short: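 Test system: primary human umbilical vein endothelial cells; medium: endothelial basal medium with 2% FBS plus growth supplements; dosing: 10 µM compound only; times: 72 h treatment at 37 °C; signal: CTG luminescence; read-out: % viability relative to median vehicle-well signal on each plate; control set: vehicle and MePR control wells; plate: 384-well, collagen-coated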

[5] = growth inhibitors of H69AR lung tumor, primary screen, human, duplicate replicates (AID 580;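 active = viability at or under a set limit in both replicates, limit being median viability minus 3 SD, cut at about 48% in these data, passing the limit was not always enough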;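 note: 100% = mean luminescence of untreated wells and 0% = no signal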); details: H69AR lung tumor cells viability, ATP luminescence, 72 h; at 10 µM; stronger effect = lower value
[6] = reversal of MRP1-mediated doxorubicin resistance, pilot screen, H69AR cells, doxorubicin co-treatment (AID 601); details: CellTiter-Glo, 72 h, at 10 µM; for differential viability (reversal): stronger effect = higher value
[7] = 384-well plate pilot, post-Golgi transport modulator project, inhibition of yeast transport mutant growth (AID 636; in the data active = inhibition above about 31%); details: absorbance 615 nm, about 18 h, stronger effect = higher value
[8] = growth suppression of yeast trafficking mutant, preliminary HTS, modulators of trafficking downstream of Golgi apparatus project, 1536-format plate, OD 615 nm (AID 637; in the data active = inhibition above about 30%); details: yeast transport mutant growth, absorbance 615 nm, 18 h; stronger effect = higher value
[9] = H69AR cells + 2 uM doxorubicin, measured here: viability with 2 uM doxorubicin, stronger effect = lower value
[10] = H69AR cells, compound alone cytotoxicity

Receptor tyrosine-protein kinase erbB-2 (Homo sapiens), sequence (P04626 whole entry, looked up): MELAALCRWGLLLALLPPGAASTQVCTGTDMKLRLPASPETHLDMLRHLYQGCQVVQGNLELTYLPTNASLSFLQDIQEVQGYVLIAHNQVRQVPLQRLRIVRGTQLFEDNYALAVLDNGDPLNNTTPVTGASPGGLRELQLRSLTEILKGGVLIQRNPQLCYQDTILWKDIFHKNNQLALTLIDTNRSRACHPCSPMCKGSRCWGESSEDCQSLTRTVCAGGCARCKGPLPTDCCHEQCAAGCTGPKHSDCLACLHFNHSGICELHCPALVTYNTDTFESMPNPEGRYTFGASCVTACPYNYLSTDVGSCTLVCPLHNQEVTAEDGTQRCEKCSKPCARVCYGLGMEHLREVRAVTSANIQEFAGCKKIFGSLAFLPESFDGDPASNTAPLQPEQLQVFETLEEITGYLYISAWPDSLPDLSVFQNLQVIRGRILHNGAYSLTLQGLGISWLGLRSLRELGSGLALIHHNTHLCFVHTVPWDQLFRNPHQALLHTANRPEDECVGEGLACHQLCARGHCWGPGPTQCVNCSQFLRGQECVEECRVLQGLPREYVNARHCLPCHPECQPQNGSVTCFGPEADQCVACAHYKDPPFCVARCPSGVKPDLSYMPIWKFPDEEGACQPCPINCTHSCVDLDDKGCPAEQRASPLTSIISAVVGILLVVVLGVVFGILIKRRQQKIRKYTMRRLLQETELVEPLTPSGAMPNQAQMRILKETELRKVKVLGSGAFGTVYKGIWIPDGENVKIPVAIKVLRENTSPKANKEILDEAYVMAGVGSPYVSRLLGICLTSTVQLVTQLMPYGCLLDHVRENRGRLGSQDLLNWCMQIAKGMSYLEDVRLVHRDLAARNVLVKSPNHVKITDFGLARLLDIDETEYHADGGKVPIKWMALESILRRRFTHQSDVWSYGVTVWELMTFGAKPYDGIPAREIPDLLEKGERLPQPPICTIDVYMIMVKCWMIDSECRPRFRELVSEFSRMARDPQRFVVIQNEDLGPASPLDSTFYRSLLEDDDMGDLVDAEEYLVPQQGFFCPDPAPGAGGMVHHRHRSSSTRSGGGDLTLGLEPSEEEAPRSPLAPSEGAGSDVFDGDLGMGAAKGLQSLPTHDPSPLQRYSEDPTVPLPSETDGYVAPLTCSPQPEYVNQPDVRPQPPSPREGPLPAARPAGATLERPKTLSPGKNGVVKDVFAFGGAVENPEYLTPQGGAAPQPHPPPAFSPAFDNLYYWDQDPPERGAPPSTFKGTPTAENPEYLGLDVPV

Structure (SMILES)	viability [1] [%]	Her2 level [2]	viability [3]	viability [4]	viability [5]	differential viability (reversal) ([6]; H69AR cells + 2 uM doxorubicin)	viability [6, 9] [%]	viability [6, 10] [%]	inhibition [7]	inhibition [8]
N#Cc1nc(-c2ccco2)oc1NCc1ccco1	94	89% (inactive)	94% (inactive)	89.3% (inactive)	100% (inactive)	8.27% (inactive)	92	100	-4.13% (inactive)	-8.25% (inactive)
COc1cc(C)nc(NS(=O)(=O)c2ccc(C)cc2)n1	122	88% (inactive)	122% (inactive)	98.5% (inactive)	84.9% (inactive)	-1.31% (inactive)	86.2	84.9	-3.82% (inactive)	0.65% (inactive)
COC(=O)C(C)NC(=O)C12CC3CC(CC(C3)C1)C2 (stereo not given)	92	123% (inactive)	92% (inactive)	107% (inactive)	99.7% (inactive)	4.86% (inactive)	94.8	99.7	-1.54% (inactive)	-5.33% (inactive)
N=c1c(C(=O)NCc2ccc3c(c2)OCO3)cc2c(=O)n3ccccc3nc2n1Cc1cccnc1	73.5	68% (inactive)	73.5% (inactive)	87% (inactive)	78.8% (inactive)	-0.53% (inactive)	79.3	78.8	-2.47% (inactive)	-2.3% (inactive)
CCCc1nnc(SCC(=O)N2CCOCC2)n1Cc1ccco1	126	87.5% (inactive)	126% (inactive)	109% (inactive)	96.9% (inactive)	15.3% (inactive)	81.6	96.9	-4.67% (inactive)	-6.39% (inactive)
COc1ccc2nc(NC(=O)CSc3nnc(-c4ccoc4C)n3C)sc2c1	112	106% (inactive)	112% (inactive)	80.2% (inactive)	84.8% (inactive)	9.45% (inactive)	75.4	84.8	-6.13% (inactive)	-3.87% (inactive)
CC(C)Cn1c(N)c(C(=O)COC(=O)c2cc(-c3ccco3)nc3ccccc23)c(=O)n(C)c1=O	78.5	80% (inactive)	78.5% (inactive)	66.8% (inactive)	89.3% (inactive)	-1.72% (inactive)	91.1	89.3	-4.32% (inactive)	-6.67% (inactive)
COc1ccc(S(=O)(=O)N2CCN(CC(=O)Nc3ccc(C)c(F)c3)CC2)cc1	89.5	93.5% (inactive)	89.5% (inactive)	86.4% (inactive)	25.5% (active)	-25.9% (inactive)	51.4	25.5	-5.2% (inactive)	-1.94% (inactive)
Cc1nc2ccc(NC(=O)N3CCOCC3)cc2s1	87.5	79.5% (inactive)	87.5% (inactive)	93.8% (inactive)	89.8% (inactive)	4.26% (inactive)	85.6	89.8	-4.34% (inactive)	-1.27% (inactive)
COc1ccc(Cl)cc1Nc1nc(C)cc(=O)[nH]1	95	86% (inactive)	95% (inactive)	80.6% (inactive)	95.8% (inactive)	2.12% (inactive)	93.7	95.8	-3.68% (inactive)	-0.97% (inactive)
CCc1nnc(NC(=O)CSc2nnc3scc(-c4ccc(C)cc4)n23)s1	100	95.5% (inactive)	100% (inactive)	108% (inactive)	96.6% (inactive)	-0.05% (inactive)	96.7	96.6	-3.15% (inactive)	-1.27% (inactive)
COc1ccc(OC)c(S(=O)(=O)Nc2ccccc2C(=O)O)c1	109	100% (inactive)	109% (inactive)	98.3% (inactive)	99% (inactive)	11.8% (inactive)	87.2	99	-4.4% (inactive)	0.16% (inactive)
O=C(NCC1CCCO1)C1c2ccccc2C(=O)N1C1CCCCCC1 (stereo not given)	105	89% (inactive)	105% (inactive)	88.9% (inactive)	104% (inactive)	6.58% (inactive)	97.6	104	-2.6% (inactive)	1.43% (inactive)
COC(=O)CCSCc1cn2cc(Cl)ccc2n1	120	106% (inactive)	120% (inactive)	87.3% (inactive)	99.5% (inactive)	1.26% (inactive)	98.2	99.5	-8% (inactive)	-9.84% (inactive)
Cc1ccccc1-c1nc(CN2CCC(C(=O)NCCCN3CCOCC3)CC2)c(C)o1	86.5	107% (inactive)	86.5% (inactive)	74% (inactive)	97.2% (inactive)	5.29% (inactive)	91.9	97.2	1.58% (inactive)	-4.29% (inactive)
CC1CCCCC1NC(=O)C1CCN(C(=O)NC2CCCCC2)CC1 (stereo not given)	94.5	108% (inactive)	94.5% (inactive)	90.8% (inactive)	102% (inactive)	6.41% (inactive)	95.3	102	-0.78% (inactive)	0.17% (inactive)
